Laboratory results taken from ChEMBL document CHEMBL1146986, “Synthesis and SAR studies of very potent imidazopyridine antiprotozoal agents” (Bioorg Med Chem Lett, 2006).
pIC50: −log10 of the molar value. Activity calls are given as the source filed them. The calls are words filed in the database; no cut-off is given here.

Legend:
[1] = target: cGMP-dependent protein kinase (Eimeria tenella, UniProt Q8MMZ8); assay: Inhibitory activity against PKG
Eimeria acervulina [2] = assay: Antiparasitic activity against Eimeria acervulina in chicken at 25 ppm in feed assessed as percent reduction in oocyst; assay type: functional; design: scale not given: the % may be the effect or the level left
Outline: (§1)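 Infected chickens given compound orally in feed (ppm), seven-day in vivo efficacy model; activity quantified from oocyst shedding and graded as percent oocyst reduction versus infection.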

Eimeria tenella [3] = assay: Antiparasitic activity against Eimeria tenella in chicken at 25 ppm in feed assessed as percent reduction in oocyst; assay type: functional; design: scale not given: the % may be the effect or the level left; outline: as §1
Eimeria tenella [4] = assay: Antiparasitic activity against Eimeria tenella in chicken at 12.5 ppm in feed assessed as percent reduction in oocyst; assay type: functional; design: scale not given: the % may be the effect or the level left; outline: as §1
Eimeria acervulina [5] = assay: Antiparasitic activity against Eimeria acervulina in chicken at 12.5 ppm in feed assessed as percent reduction in oocyst; assay type: functional; design: scale not given: the % may be the effect or the level left; outline: as §1
Eimeria tenella [6] = assay: Antiparasitic activity against Eimeria tenella in chicken at 6.25 ppm in feed assessed as percent reduction in oocyst; assay type: functional; design: scale not given: the % may be the effect or the level left
Outline: (§2)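 Seven-day in vivo anticoccidial model in chickens infected with E. tenella and E. acervulina. Compound is given orally in feed (ppm). Oocyst shedding from infected birds is quantified, and activity is graded by percent oocyst reduction.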

Salmonella typhimurium [7] = assay: […] against Salmonella Typhimurium TA98 at 3000 ug/plate by Ames microbial mutagenesis assay; assay type: functional, organism-based; settings: Salmonella enterica subsp. enterica serovar Typhimurium
Outline: (§3)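 Plate-incorporation reverse mutation test: about 10^8 bacterial cells in molten top agar are mixed with test article in DMSO and cofactor plus S9 fraction (50 µL/plate) from induced male Sprague–Dawley rats. Plated in triplicate and incubated 37 °C for 48 h. Revertant colonies are counted automatically, as mean ± standard deviation (n = 3). A twofold or greater increase over solvent control counts as positive.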

Salmonella typhimurium [8] = assay: […] against Salmonella Typhimurium TA100 at 6000 ug/plate by Ames microbial mutagenesis assay; assay type: functional, organism-based; settings: Salmonella enterica subsp. enterica serovar Typhimurium; outline: as §3
Salmonella typhimurium [9] = assay: […] against Salmonella Typhimurium TA98 at 6000 ug/plate by Ames microbial mutagenesis assay; assay type: functional, organism-based; settings: Salmonella enterica subsp. enterica serovar Typhimurium; outline: as §3
Eimeria acervulina [10] = assay: Antiparasitic activity against Eimeria acervulina in chicken at 6.25 ppm in feed assessed as percent reduction in oocyst; assay type: functional; design: scale not given: the % may be the effect or the level left; outline: as §2
Salmonella typhimurium [11] = assay: […] against Salmonella Typhimurium TA100 at 3000 ug/plate by Ames microbial mutagenesis assay; assay type: functional, organism-based; settings: Salmonella enterica subsp. enterica serovar Typhimurium; outline: as §3

cGMP-dependent protein kinase, sequence (Q8MMZ8 whole entry): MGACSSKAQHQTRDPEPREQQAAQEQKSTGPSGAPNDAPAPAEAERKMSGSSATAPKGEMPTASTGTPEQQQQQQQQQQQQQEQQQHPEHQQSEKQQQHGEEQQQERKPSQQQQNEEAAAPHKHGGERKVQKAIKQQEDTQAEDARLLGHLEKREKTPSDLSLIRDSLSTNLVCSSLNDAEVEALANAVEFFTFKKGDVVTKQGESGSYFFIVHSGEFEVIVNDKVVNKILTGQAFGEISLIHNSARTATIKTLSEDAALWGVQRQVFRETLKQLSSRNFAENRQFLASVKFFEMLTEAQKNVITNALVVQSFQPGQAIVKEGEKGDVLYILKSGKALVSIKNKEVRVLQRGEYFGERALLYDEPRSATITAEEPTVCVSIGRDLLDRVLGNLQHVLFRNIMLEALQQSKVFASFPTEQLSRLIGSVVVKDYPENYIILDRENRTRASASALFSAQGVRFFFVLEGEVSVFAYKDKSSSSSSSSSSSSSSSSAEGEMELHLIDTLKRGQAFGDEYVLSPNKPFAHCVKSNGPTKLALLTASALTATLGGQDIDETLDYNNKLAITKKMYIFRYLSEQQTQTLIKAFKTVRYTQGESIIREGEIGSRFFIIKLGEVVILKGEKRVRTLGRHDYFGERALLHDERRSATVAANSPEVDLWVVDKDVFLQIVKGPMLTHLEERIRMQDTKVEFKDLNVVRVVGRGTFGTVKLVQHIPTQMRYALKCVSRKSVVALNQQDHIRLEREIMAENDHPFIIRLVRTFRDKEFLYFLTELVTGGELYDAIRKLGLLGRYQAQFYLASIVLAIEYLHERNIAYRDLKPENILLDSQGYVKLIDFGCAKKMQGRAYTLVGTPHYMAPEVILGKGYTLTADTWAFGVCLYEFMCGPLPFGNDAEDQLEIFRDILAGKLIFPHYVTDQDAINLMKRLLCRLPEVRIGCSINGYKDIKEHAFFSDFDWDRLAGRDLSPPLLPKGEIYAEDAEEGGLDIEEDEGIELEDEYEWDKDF

pIC50 [1]	Compound	Activity (Eimeria acervulina [2])	Activity (Eimeria tenella [3])	further results
9.77	CNc1nccc(-c2c(-c3ccc(F)cc3)nc3cc(CN(C)C)ccn23)n1	>=80%	>=80%	
9.74	NCc1ccn2c(-c3ccnc(N)n3)c(-c3ccc(F)cc3)nc2c1	<50%	<50%	
9.89	CCCNc1nccc(-c2c(-c3ccc(F)cc3)nc3cc(CN(C)C)ccn23)n1			Activity (Eimeria tenella [4]): >=80%; Activity (Eimeria acervulina [5]): >=80%
8.59	COc1nccc(-c2c(-c3ccc(F)cc3)nc3cc(CN(C)C)ccn23)n1	<50%	<50%	
8.57	Nc1nccc(-c2c(-c3ccc(F)cc3)nc3cc(CO)ccn23)n1	<50%	<50%	
10.30	Nc1nccc(-c2c(-c3ccc(F)cc3)nc3cc(C4CCNCC4)ccn23)n1	<50%	<50%	
8.72	CN(C)Cc1ccn2c(-c3ccncn3)c(-c3ccc(F)cc3)nc2c1	<50%	<50%	
9.82	CN(C)Cc1ccn2c(-c3ccnc(NCC(C)(C)C)n3)c(-c3ccc(F)cc3)nc2c1			Activity (Eimeria tenella [4]): >=80%; Activity (Eimeria acervulina [5]): >=80%
10.09	CN(C)Cc1ccn2c(-c3ccnc(NCc4ccccc4)n3)c(-c3ccc(F)cc3)nc2c1	>=80%	>=80%	
7.95	N#Cc1ccn2c(-c3ccnc(N)n3)c(-c3ccc(F)cc3)nc2c1	<50%	<50%	
8.57	Nc1nccc(-c2c(-c3ccc(F)cc3)nc3cc(Cl)ccn23)n1	<50%	<50%	
8.60	CN(C)Cc1ccn2c(-c3ccnc(N(C)C)n3)c(-c3ccc(F)cc3)nc2c1	<50%	<50%	
9.82	CNCc1ccn2c(-c3ccnc(N)n3)c(-c3ccc(F)cc3)nc2c1	<50%	<50%	

Compound	pIC50 [1]	Activity (Eimeria acervulina [2])	Activity (Eimeria tenella [3])	further results
CN1CCC(c2ccn3c(-c4ccnc(N)n4)c(-c4ccc(F)cc4)nc3c2)CC1	10.40			Activity (Eimeria tenella [6]): >=80%; Activity (Salmonella typhimurium [7]): Active; Activity (Salmonella typhimurium [8]): Active; Activity (Salmonella typhimurium [9]): Active; Activity (Eimeria acervulina [10]): >=80%; Activity (Eimeria acervulina [5]): 50%; Activity (Salmonella typhimurium [11]): Active
CN(C)Cc1ccn2c(-c3ccnc(N)n3)c(-c3ccc(F)cc3)nc2c1	9.96			Activity (Eimeria tenella [6]): 50%; Activity (Eimeria tenella [4]): >=80%; Activity (Salmonella typhimurium [7]): Active; Activity (Salmonella typhimurium [8]): Active; Activity (Salmonella typhimurium [9]): Active; Activity (Eimeria acervulina [10]): 50%; Activity (Eimeria acervulina [5]): >=80%; Activity (Salmonella typhimurium [11]): Active
